In the library only some 4.8% were active in any assay of this set; here they are far more common.
Calb FLC = C. albicans growth inhibition with fluconazole, primary screen, CaCi-2 strain, Alamar Blue fluorescence; C. albicans CaCi-2 (fluconazole-resistant clinical isolate) + fluconazole, 48 h; 0.57% of 300,000 active; growth inhibition, % (no concentration beside the values); AID 1979, 2009;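 active = growth inhibition above about 58% in most replicates, limit read from the data, passing the limit was not always enough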;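 also: all wells also contain fluconazole at 8 µg/ml as a sub-toxic cotreatment; 0% = median of DMSO wells and 100% = median of geldanamycin control wells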
NALP1 inh = NALP1 inflammasome inhibitors in reconstituted yeast, colorimetric, S. cerevisiae, triplicate retest. inhibition, % at 10 µM. S. cerevisiae NALP1/ASC/caspase-1 growth, X-gal OD620, 72 h. 0.61% of 280,000 active; in the data active = inhibition mostly above about 24%, no sharp cut-off; inactive = mostly below about 32%
UCH37 DUB inh = inhibitors of human UCH37 deubiquitinase, primary screen, biochemical, Ub-AMC cleavage, fluorescence; inhibition, % (concentration not given with the values); Ubiquitin carboxyl-terminal hydrolase isozyme L5 (Homo sapiens), Q9Y5K5; 0.33% of 330,000 active; purified proteasome/UCH37;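 active = mean inhibition over replicate wells above about 20%, limit read from the data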;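 also: 0% = compound-free wells with enzyme and 100% = wells lacking proteasome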
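Assay system: Proteasome-bound UCH37. Buffer or medium: pH 7.4 Tris-HCl (50 mM) with ovalbumin, ATP-MgCl2, DTT. Incubation: 30 min preincubation with enzyme, 25 min cleavage at room temperature. Measured by: fluorescence, ex 355 nm, em 460 nm. Read-out basis: percent inhibition. Control set: wells without proteasome as full block, compound-free enzyme plus substrate as uninhibited.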
ALR inh = inhibitors of human ALR sulfhydryl oxidase, primary screen, biochemical, H2O2 detection, HRP-luminol luminescence, single point; FAD-linked sulfhydryl oxidase ALR (Homo sapiens), P55789; purified ALR, DTT oxidation; inhibition, % (concentration not given with the values); 3.8% of 290,000 active; AID 485317, 2010;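 active = mean replicate inhibition above about 79%, with every replicate also reaching it, limit read from the data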
ATG4B inh = ATG4B protease inhibitors, primary screen, biochemical, fluorescence, uHTS. AID 504462, 2011. 0.51% of 340,000 active. Cysteine protease ATG4B (Homo sapiens), Q9Y4P1. ATG4B cleavage of LC3-PLA2, NBD-HPC fluorescence, 1 h. inhibition, % at 8.33 µM; in the data active = inhibition above about 40%
Target sequence (Q9Y4P1 whole entry, looked up): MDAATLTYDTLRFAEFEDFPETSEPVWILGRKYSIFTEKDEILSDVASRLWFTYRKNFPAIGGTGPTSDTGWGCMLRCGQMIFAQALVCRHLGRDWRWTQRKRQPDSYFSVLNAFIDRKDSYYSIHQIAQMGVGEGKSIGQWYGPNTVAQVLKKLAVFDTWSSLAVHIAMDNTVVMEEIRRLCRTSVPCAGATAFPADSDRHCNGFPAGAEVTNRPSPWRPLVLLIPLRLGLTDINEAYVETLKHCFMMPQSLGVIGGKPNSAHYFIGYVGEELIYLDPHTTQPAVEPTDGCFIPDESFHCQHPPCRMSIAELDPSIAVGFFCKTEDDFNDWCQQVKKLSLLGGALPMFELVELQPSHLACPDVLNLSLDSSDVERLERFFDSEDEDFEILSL
NALP3 yeast inh = NALP3 inflammasome inhibitors in reconstituted yeast, primary screen, luminescence, uHTS; Yeast reconstituted NLRP3/ASC/caspase-1, beta-gal luminescence, 24 h; inhibition, % at 10 µM; 0.39% of 330,000 active;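 active = inhibition of 50% or more; inactive = inhibition below 50%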;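 also: plate controls were induced DMSO wells for no effect and uninduced yeast grown without galactose for full effect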
* marks the source's active call; other numbers are inactive results.

CCn1c(C)nc2cc(C(=O)NN=Cc3cccc(O)c3O)ccc21 was read as UCH37 DUB inh 4.1.
CC(=NOCC(=O)NN=Cc1ccc(C)cc1O)c1cccs1 was read as UCH37 DUB inh -5.2.
For Cc1c(C=NNC(=O)c2csc3ccccc23)cnn1C the results were UCH37 DUB inh 2.0.
`S=c1[nH]nc(-c2ccccc2)n1/N=C/C=C/c1ccco1` gave Calb FLC 18.5, NALP1 inh 12.8, ALR inh 96.8*, ATG4B inh -2.5 and NALP3 yeast inh 6.5.
For Cc1nn(Cc2ccc(F)cc2)c(Cl)c1C=NNC(=O)c1ccccc1 the results were UCH37 DUB inh 0.7.
Screening COc1cccc(-c2nnc(SCC(=O)N3CCCc4ccccc43)o2)c1 returned Calb FLC 3.4, NALP1 inh 11.7, UCH37 DUB inh 2.5, ALR inh 87.4*, ATG4B inh 3.0 and NALP3 yeast inh 17.0.
O=C(CSc1nnc(-c2ccc(Cl)cc2)n1-c1ccccc1)NN=Cc1ccccc1C(=O)O was read as UCH37 DUB inh 0.5.
For Br/C(C=NN1CCN(c2ccccn2)CC1)=C\c1ccccc1 the results were UCH37 DUB inh -0.8.
Screening COC(=O)C1C(O)=C(C(C)=N)C(=O)CC1(C)C (configuration not stated) returned Calb FLC -3.3, NALP1 inh 10.1, UCH37 DUB inh 4.9, ALR inh 97.7*, ATG4B inh -3.1 and NALP3 yeast inh 2.7.
Screening CCCNC(=O)CC(C)=NNC(=O)COc1ccc(C)cc1Br returned UCH37 DUB inh 0.7.
For COc1cccc2c(NN=Cc3ccccc3)cc(C)nc12 the results were UCH37 DUB inh -13.6.
For COc1ccc(/C=C/c2cc(O)cc(OC3OC(CO)C(O)C(O)C3O)c2)cc1 (configuration not stated) the results were ATG4B inh -7.3.
For CC1CCC2C(C1)c1sc(=O)[nH]c1SC2(C)C (configuration not stated) the results were Calb FLC 11.9, NALP1 inh 37.3, UCH37 DUB inh -0.2, ALR inh 97.8*, ATG4B inh -0.8 and NALP3 yeast inh -23.3.
COc1cccc(N2CCN(c3ccc4nnc(CCC(=O)Nc5ccccn5)n4n3)CC2)c1 was read as Calb FLC -3.7, NALP1 inh 8.5, UCH37 DUB inh 3.9, ALR inh 95.2*, ATG4B inh -8.2 and NALP3 yeast inh 12.8.
Cc1ccc(C(=O)NCCSc2snnc2C)cc1 was read as Calb FLC -12.8, NALP1 inh 26.9, UCH37 DUB inh 0.7, ALR inh 93.9*, ATG4B inh -5.5 and NALP3 yeast inh 35.3.
COC(=O)CCS(=O)(=O)c1cc(Cl)ccc1Cl was read as Calb FLC -10.1, NALP1 inh 21.7, UCH37 DUB inh 1.1, ALR inh 95.4*, ATG4B inh -1.7 and NALP3 yeast inh 1.7.
O=C(Nc1nnc(-c2ccc3c(c2)CCCC3)o1)c1c(F)cccc1F was read as Calb FLC inconclusive, NALP1 inh 16.3, UCH37 DUB inh 0.0, ALR inh 95.2*, ATG4B inh 3.7 and NALP3 yeast inh -3.2.
